Assay results reported in ChEMBL document CHEMBL3046055, “Synthesis and herbicidal activity of novel N-(2,2,2)-trifluoroethylpyrazole derivatives” (J Agric Food Chem, 2010).

Key:
[1] = system: Echinochloa crus-galli; assay: Herbicidal activity against Echinochloa crus-galli (barnyard grass) assessed as inhibition of fresh weed plant weights at 600 g ai/ha using pre-emergence treatment protocol under field trials conditions measured 30 days post soil treatment relative to untreated control; assay type: functional; settings: 720 h
Method in brief: (§1)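 Field pre-emergence trial. Treatments were applied to the soil surface within 24 h after maize planting, at 300, 400, 600 and 800 g a.i. ha^-1. Fresh weight of aerial plant parts was measured 30 days later, and percent inhibition calculated relative to the water-sprayed control.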

[2] = system: Zea mays; assay: Toxicity against Zea mays var. SHEN DAN 17 (maize) assessed induction of crop injury at 300 g ai/ha using pre-emergence treatment protocol under field trials conditions measured 30 days post soil treatment; assay type: organism-based; settings: in vivo, other, 720 h
Method in brief: (§2)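 Pre-emergence application to soil surface within 24 h after maize planting, at 300, 400, 600 or 800 g a.i. ha^-1. Fresh weight of aerial plant parts measured 30 days later; percentage inhibition calculated relative to water-sprayed control.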

[3] = system: Digitaria sanguinalis; assay: Herbicidal activity against Digitaria sanguinalis (hairy crabgrass) assessed as inhibition of fresh weed plant weights at 400 g ai/ha using pre-emergence treatment protocol under field trials conditions measured 30 days post soil treatment relative to untreated control; assay type: functional; settings: 720 h; method in brief: as §1
[4] = system: Eleusine indica; assay: Herbicidal activity against Eleusine indica assessed as inhibition of fresh weed plant weights at 400 g ai/ha using pre-emergence treatment protocol under field trials conditions measured 30 days post soil treatment relative to untreated control; assay type: functional; settings: 720 h; method in brief: as §1
[5] = system: Eleusine indica; assay: Herbicidal activity against Eleusine indica assessed as inhibition of fresh weed plant weights at 600 g ai/ha using pre-emergence treatment protocol under field trials conditions measured 30 days post soil treatment relative to untreated control; assay type: functional; settings: 720 h; method in brief: as §1
[6] = system: Convolvulus arvensis; assay: Herbicidal activity against Convolvulus arvensis assessed as inhibition of fresh weed plant weights at 800 g ai/ha using pre-emergence treatment protocol under field trials conditions measured 30 days post soil treatment relative to untreated control; assay type: functional; settings: 720 h; method in brief: as §1
[7] = system: Portulaca oleracea; assay: Herbicidal activity against Portulaca oleracea assessed as inhibition of fresh weed plant weights at 300 g ai/ha using pre-emergence treatment protocol under greenhouse conditions relative to untreated control; assay type: functional
Method in brief: (§3)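 Pre-emergence test in plastic pots kept in a greenhouse at 22-25 °C. Fresh weight of aerial plant parts was measured 20 days later, and percent inhibition calculated relative to water-sprayed controls. Metolachlor served as the positive control. Three replicates were run per concentration.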

[8] = system: Echinochloa crus-galli; assay: Herbicidal activity against Echinochloa crus-galli (barnyard grass) assessed as inhibition of fresh weed plant weights at 400 g ai/ha using pre-emergence treatment protocol under field trials conditions measured 30 days post soil treatment relative to untreated control; assay type: functional; settings: 720 h; method in brief: as §1
[9] = system: Portulaca oleracea; assay: Herbicidal activity against Portulaca oleracea assessed as inhibition of fresh weed plant weights at 150 g ai/ha using pre-emergence treatment protocol under greenhouse conditions relative to untreated control; assay type: functional; method in brief: as §3
[10] = system: Portulaca oleracea; assay: Herbicidal activity against Portulaca oleracea assessed as inhibition of fresh weed plant weights at 300 g ai/ha using pre-emergence treatment protocol under field trials conditions measured 30 days post soil treatment relative to untreated control; assay type: functional; settings: 720 h; method in brief: as §1
[11] = system: Convolvulus arvensis; assay: Herbicidal activity against Convolvulus arvensis assessed as inhibition of fresh weed plant weights at 400 g ai/ha using pre-emergence treatment protocol under field trials conditions measured 30 days post soil treatment relative to untreated control; assay type: functional; settings: 720 h; method in brief: as §1
[12] = system: Echinochloa crus-galli; assay: Herbicidal activity against Echinochloa crus-galli (barnyard grass) assessed as inhibition of fresh weed plant weights at 800 g ai/ha using pre-emergence treatment protocol under field trials conditions measured 30 days post soil treatment relative to untreated control; assay type: functional; settings: 720 h; method in brief: as §1
[13] = system: Eleusine indica; assay: Herbicidal activity against Eleusine indica assessed as inhibition of fresh weed plant weights at 300 g ai/ha using pre-emergence treatment protocol under greenhouse conditions relative to untreated control; assay type: functional; method in brief: as §3
[14] = system: Digitaria sanguinalis; assay: Herbicidal activity against Digitaria sanguinalis (hairy crabgrass) assessed as inhibition of fresh weed plant weights at 300 g ai/ha using pre-emergence treatment protocol under greenhouse conditions relative to untreated control; assay type: functional; method in brief: as §3
[15] = system: Eleusine indica; assay: Herbicidal activity against Eleusine indica assessed as inhibition of fresh weed plant weights at 150 g ai/ha using pre-emergence treatment protocol under greenhouse conditions relative to untreated control; assay type: functional; method in brief: as §3
[16] = system: Echinochloa crus-galli; assay: Herbicidal activity against Echinochloa crus-galli (barnyard grass) assessed as inhibition of fresh weed plant weights at 600 g ai/ha using pre-emergence treatment protocol under greenhouse conditions relative to untreated control; assay type: functional; method in brief: as §3
[17] = system: Zea mays; assay: Toxicity against Zea mays var. SHEN DAN 17 (maize) assessed as inhibition of fresh weed plant weights at 600 g ai/ha using pre-emergence treatment protocol under greenhouse conditions relative to untreated control; assay type: organism-based; settings: in vivo, other; method in brief: as §3
[18] = system: Portulaca oleracea; assay: Herbicidal activity against Portulaca oleracea assessed as inhibition of fresh weed plant weights at 400 g ai/ha using pre-emergence treatment protocol under field trials conditions measured 30 days post soil treatment relative to untreated control; assay type: functional; settings: 720 h; method in brief: as §1
[19] = system: Echinochloa crus-galli; assay: Herbicidal activity against Echinochloa crus-galli (barnyard grass) assessed as inhibition of fresh weed plant weights at 300 g ai/ha using pre-emergence treatment protocol under field trials conditions measured 30 days post soil treatment relative to untreated control; assay type: functional; settings: 720 h; method in brief: as §1
[20] = system: Eleusine indica; assay: Herbicidal activity against Eleusine indica assessed as inhibition of fresh weed plant weights at 300 g ai/ha using pre-emergence treatment protocol under field trials conditions measured 30 days post soil treatment relative to untreated control; assay type: functional; settings: 720 h; method in brief: as §1
[21] = system: Eleusine indica; assay: Herbicidal activity against Eleusine indica assessed as inhibition of fresh weed plant weights at 600 g ai/ha using pre-emergence treatment protocol under greenhouse conditions relative to untreated control; assay type: functional; method in brief: as §3
[22] = system: Zea mays; assay: Toxicity against Zea mays var. SHEN DAN 17 (maize) assessed induction of crop injury at 800 g ai/ha using pre-emergence treatment protocol under field trials conditions measured 30 days post soil treatment; assay type: organism-based; settings: in vivo, other, 720 h; method in brief: as §2
[23] = system: Convolvulus arvensis; assay: Herbicidal activity against Convolvulus arvensis assessed as inhibition of fresh weed plant weights at 600 g ai/ha using pre-emergence treatment protocol under field trials conditions measured 30 days post soil treatment relative to untreated control; assay type: functional; settings: 720 h; method in brief: as §1
[24] = system: Convolvulus arvensis; assay: Herbicidal activity against Convolvulus arvensis assessed as inhibition of fresh weed plant weights at 300 g ai/ha using pre-emergence treatment protocol under field trials conditions measured 30 days post soil treatment relative to untreated control; assay type: functional; settings: 720 h; method in brief: as §1
[25] = system: Eleusine indica; assay: Herbicidal activity against Eleusine indica assessed as inhibition of fresh weed plant weights at 800 g ai/ha using pre-emergence treatment protocol under field trials conditions measured 30 days post soil treatment relative to untreated control; assay type: functional; settings: 720 h; method in brief: as §1
[26] = system: Echinochloa crus-galli; assay: Herbicidal activity against Echinochloa crus-galli (barnyard grass) assessed as inhibition of fresh weed plant weights at 150 g ai/ha using pre-emergence treatment protocol under greenhouse conditions relative to untreated control; assay type: functional; method in brief: as §3
[27] = system: Portulaca oleracea; assay: Herbicidal activity against Portulaca oleracea assessed as inhibition of fresh weed plant weights at 600 g ai/ha using pre-emergence treatment protocol under field trials conditions measured 30 days post soil treatment relative to untreated control; assay type: functional; settings: 720 h; method in brief: as §1
[28] = system: Portulaca oleracea; assay: Herbicidal activity against Portulaca oleracea assessed as inhibition of fresh weed plant weights at 600 g ai/ha using pre-emergence treatment protocol under greenhouse conditions relative to untreated control; assay type: functional; method in brief: as §3
[29] = system: Digitaria sanguinalis; assay: Herbicidal activity against Digitaria sanguinalis (hairy crabgrass) assessed as inhibition of fresh weed plant weights at 150 g ai/ha using pre-emergence treatment protocol under greenhouse conditions relative to untreated control; assay type: functional; method in brief: as §3
[30] = system: Portulaca oleracea; assay: Herbicidal activity against Portulaca oleracea assessed as inhibition of root growth at […] measured 7 days post treatment; assay type: functional; design: dose or concentration left out as unconfirmed; settings: 168 h, read-out: GI

## Cc1nn(CC(F)(F)F)c(CS(=O)(=O)C2=NOC(C)(C)C2)c1Cl
[1]
  inhibition at 600 g/ha: 100%
[2]
  Activity: 0%
[3]
  inhibition at 400 g/ha: 98%
[4]
  inhibition at 400 g/ha: 98%
[5]
  inhibition at 600 g/ha: 98%
[6]
  inhibition at 800 g/ha: 40%
[7]
  inhibition at 300 g/ha: 97%
[8]
  inhibition at 400 g/ha: 100%
[9]
  inhibition at 150 g/ha: 70%
[10]
  inhibition at 300 g/ha: 80%
[11]
  inhibition at 400 g/ha: 16%
[12]
  inhibition at 800 g/ha: 100%
[13]
  inhibition at 300 g/ha: 99%
[14]
  inhibition at 300 g/ha: 97%
[15]
  inhibition at 150 g/ha: 97%
[16]
  inhibition at 600 g/ha: 100%
[17]
  inhibition (INH): 1%
[18]
  inhibition at 400 g/ha: 85%
[19]
  inhibition at 300 g/ha: 100%
[20]
  inhibition at 300 g/ha: 97%
[21]
  inhibition at 600 g/ha: 100%
[22]
  Activity: 0%
[23]
  inhibition at 600 g/ha: 27%
[24]
  inhibition at 300 g/ha: 14%
[25]
  inhibition at 800 g/ha: 99%
[26]
  inhibition at 150 g/ha: 100%
[27]
  inhibition at 600 g/ha: 95%
[28]
  inhibition at 600 g/ha: 99%
[29]
  inhibition at 150 g/ha: 86%
[30]
  inhibition of growth: 63%
